Measurements reported in paper PMC10357533 (ACS Omega, 2023).
Values after ≈ are worked out from the molar mass of the structure shown. “Also recorded” adds a separate entry of the source.

Columns and labels:
[1] = test system: Aedes aegypti larvae; assay: Mosquito larvicidal assay; format: in vivo; conditions: for LC50: Aedes aegypti; for LC90: (95% confidence limits)
Summary of the method: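 Larvae came from later generations of a wild-derived Ae. aegypti colony kept at 25 ± 2 °C, 65–75% RH and 12:12 h light/dark. Twenty larvae per 150 mL of test solution were exposed at 100 down to 1.5625 μg/mL (twofold steps plus 75), with DMSO as vehicle. Controls were permethrin and DMSO (1 mL/150 mL). Mortality was scored at 24–96 h over four independent experiments.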

[2] = molecular target: electric eel (Electrophorus electricus) AChE (Electrophorus electricus, UniProt O42275); assay: Acetylcholinesterase; format: biochemical; conditions: for inhibition at 4 µg/mL / inhibition at 20 µg/mL / inhibition at 100 µg/mL / inhibition at 250 µg/mL: read-out: AChE inhibitory activity
Summary of the method: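 Electric eel AChE (0.25 IU/mL) was mixed with pH 8 phosphate buffer and test compound solution (500, 100, 20 or 4 μg/mL, diluted in water from DMSO stock) and held 15 min at 25 °C. DTNB (2.5 mM) and acetylthiocholine iodide (2.5 mM) were added, followed by 10 min more at 25 °C. Absorbance was read at 405 nm. Galantamine was the positive control, run in triplicate plates.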

[3] = test system: Anopheles arabiensis; conditions: compared with temephos; cited from earlier work
[4] = test system: Plutella xylostella; conditions: at 500 μg/mL; cited from earlier work
[5] = test system: M. separata; conditions: at 5 μg/mL concentration; cited from earlier work
[6] = Solubility of compounds for larvicidal testing; format: physicochemical; conditions: larvicidal test, compounds dissolved in DMSO

Sequence of electric eel (Electrophorus electricus) AChE (O42275 24-633): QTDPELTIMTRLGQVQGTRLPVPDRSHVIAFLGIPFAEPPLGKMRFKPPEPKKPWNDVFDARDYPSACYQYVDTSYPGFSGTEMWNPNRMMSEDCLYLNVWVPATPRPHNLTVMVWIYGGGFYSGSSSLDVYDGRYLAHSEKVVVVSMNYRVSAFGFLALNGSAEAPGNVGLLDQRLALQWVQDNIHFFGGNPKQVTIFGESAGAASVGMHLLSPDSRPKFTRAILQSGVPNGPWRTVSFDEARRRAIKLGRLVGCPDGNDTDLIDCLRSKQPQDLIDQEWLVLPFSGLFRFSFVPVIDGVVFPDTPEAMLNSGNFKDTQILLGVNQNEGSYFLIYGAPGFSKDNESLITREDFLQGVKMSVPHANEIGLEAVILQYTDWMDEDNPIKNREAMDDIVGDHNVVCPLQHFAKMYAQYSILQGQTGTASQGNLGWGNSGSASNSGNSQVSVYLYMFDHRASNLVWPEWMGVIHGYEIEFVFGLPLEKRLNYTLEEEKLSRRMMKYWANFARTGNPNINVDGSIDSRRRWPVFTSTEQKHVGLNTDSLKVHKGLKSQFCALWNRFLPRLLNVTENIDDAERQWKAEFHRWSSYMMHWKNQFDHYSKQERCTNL

Row | SMILES | LC50 ([1]; 24 h) | LC50 ([1]; 48 h) | LC50 ([1]; 72 h) | LC50 ([1]; 96 h) | IC50 [2] | inhibition at 4 µg/mL [2] | inhibition at 20 µg/mL [2] | inhibition at 100 µg/mL [2] | inhibition at 250 µg/mL [2] | LC90 ([1]; 24 h exposure) | LC90 ([1]; 48 h exposure) | LC90 ([1]; 72 h exposure) | further results
1 | Cc1nc2ccccc2c(=O)n1CC(=O)Nc1cccc(Cl)c1 [4c, N-(3-Chlorophenyl)-2-(2-methyl-4-oxoquinazolin-3(4H)-yl)acetamide] | 15.1 µg/mL (≈ 45.9 µM) | 10.1 µg/mL (≈ 30.8 µM) | 4.42 µg/mL (≈ 13.5 µM) | 1.8 µg/mL (≈ 5.49 µM) | 231 µM | 15.4% | 29.3% | 56.5% | 97.8% | – | – | – | –
2 | COC(=O)C1=C(C)Nc2nc3ccc(I)cc3c(=O)n2C1c1ccc(Cl)cc1 (centres unmarked) [methyl 4-(4-chlorophenyl)-8-iodo-2-methyl-6-oxo-1,6-dihydro-4H-pyrimido[2,1-b]quinazoline-3-carboxylate] | – | – | – | – | – | – | – | – | – | – | – | – | larvicidal activity (in words) [3]: significantly stronger than temephos
3 | Cc1nc2ccccc2c(=O)n1CC(=O)Nc1ccc(Br)cc1 [4a, N-(4-Bromophenyl)-2-(2-methyl-4-oxoquinazolin-3(4H)-yl)acetamide] | 5.82 µg/mL (≈ 15.6 µM) | 3.66 µg/mL (≈ 9.84 µM) | 2.26 µg/mL (≈ 6.07 µM) | 1.49 µg/mL (≈ 3.99 µM) | 714 µM | 3.75% | 14% | 28.6% | 48.5% | 8.528 (7.729–9.730) μg/mL | 6.396 (5.755–7.334) μg/mL | 5.273 (4.620–6.340) μg/mL | LC90 ([1]; 96 h exposure): 4.470 (3.864–5.530) μg/mL
4 | Cc1nc2ccccc2c(=O)n1CC(=O)Nc1ccc(Cl)cc1 [4b, N-(4-Chlorophenyl)-2-(2-methyl-4-oxoquinazolin-3(4H)-yl)acetamide] | 12.7 µg/mL (≈ 38.7 µM) | 3.64 µg/mL (≈ 11.1 µM) | 3.48 µg/mL (≈ 10.6 µM) | – | 500 µM | 18.1% | 26.6% | 34.7% | 72.9% | 31.11 (26.90–37.20) μg/mL | 7.610 (6.607–9.160) μg/mL | 6.945 (6.055–8.327) μg/mL | –
5 | Clc1cc(Cl)c2ncnc(SCc3ccc(Cl)nc3)c2c1 [6,8-dichloro-4-(((6-chloropyridine-3-yl)methyl)thio)quinazoline] | – | – | – | – | – | – | – | – | – | – | – | – | mortality rate [4]: 85%
6 | CC1(C)C(C=C(Cl)Cl)C1C(=O)OCc1cccc(Oc2ccccc2)c1 (centres unmarked) [permethrin, reference compound] | 0.000643 µg/mL (≈ 0.00164 µM) | – | – | – | – | – | – | – | – | 0.00246 (0.00192–0.00344) μg/mL | – | – | –
7 | Cc1nc2ccccc2c(=O)n1CC(=O)Nc1ccccc1Cl [4d, N-(2-Chlorophenyl)-2-(2-methyl-4-oxoquinazolin-3(4H)-yl)acetamide] | 52.4 µg/mL (≈ 160 µM) | 22.7 µg/mL (≈ 69.3 µM) | 4.2 µg/mL (≈ 12.8 µM) | – | 462 µM | 7.58% | 19.2% | 36.5% | 70.3% | – | – | – | –
8 | Cc1cc(Cl)cc2c1NC(c1cc(Br)nn1-c1ncccc1Cl)N(C)C2=O (centres unmarked) [2-(3-bromo-1-(3-chloropyridine-)-2-yl)-1H-pyrazol-5-yl-6-chloro-3,8-dimethyl-2,3-dihydroquinazolin-4(1H)-one] | – | – | – | – | – | – | – | – | – | – | – | – | mortality [5]: 80%
9 | Cc1nc2ccccc2c(=O)n1CC(=O)Nc1ccccc1 [4h, 2-(2-Methyl-4-oxoquinazolin-3(4H)-yl)-N-phenylacetamide] | – | – | – | > 50 µg/mL | – | – | – | – | – | – | – | – | LC90 ([1]; 96 h exposure): >50 (96 h) μg/mL; larvicidal activity (in words) ([1]; compared with the other compounds): less activity
10 | Cc1ccccc1NC(=O)Cn1c(C)nc2ccccc2c1=O [4g, 2-(2-Methyl-4-oxoquinazolin-3(4H)-yl)-N-(o-tolyl)acetamide] | – | – | – | – | 488 µM | -1.33% | 13.4% | 34.6% | 73.1% | – | – | – | solubility [6]: insoluble; also recorded: not soluble
11 | COc1ccc(NC(=O)Cn2c(C)nc3ccccc3c2=O)cc1 [4e, N-(4-Methoxyphenyl)-2-(2-methyl-4-oxoquinazolin-3(4H)-yl)acetamide] | 9.25 µg/mL (≈ 28.6 µM) | 4.27 µg/mL (≈ 13.2 µM) | 2.76 µg/mL (≈ 8.52 µM) | 1.28 µg/mL (≈ 3.96 µM) | – | – | – | – | – | 25.81 (21.16–33.50) μg/mL | 16.26 (12.95–22.06) μg/mL | 12.27 (9.67–17.09) μg/mL | LC90 ([1]; 96 h exposure): 7.414 (5.780–10.598) μg/mL
12 | Cc1nc2ccccc2c(=O)n1CC(=O)Nc1ccc([N+](=O)[O-])cc1 [4i, 2-(2-Methyl-4-oxoquinazolin-3(4H)-yl)-N-(4-nitrophenyl)acetamide] | – | – | – | – | 454 µM | 2.5% | 6.08% | 35.5% | 75.6% | – | – | – | solubility [6]: insoluble; also recorded: not soluble
13 | Cc1ccc(NC(=O)Cn2c(C)nc3ccccc3c2=O)cc1 [4f, 2-(2-Methyl-4-oxoquinazolin-3(4H)-yl)-N-(p-tolyl)acetamide] | 8.67 µg/mL (≈ 28.2 µM) | 5.92 µg/mL (≈ 19.3 µM) | 2.08 µg/mL (≈ 6.78 µM) | – | 186 µM | 17.6% | 34.2% | 62.8% | 98.9% | 14.67 (13.22–16.69) μg/mL | 14.33 (12.51–17.09) μg/mL | 11.29 (9.56–14.17) μg/mL | –
